Data from ChEMBL document CHEMBL3232959, “Design, synthesis and biological evaluation of small-azo-dyes as potent Vesicular Glutamate Transporters inhibitors” (Eur J Med Chem, 2014).
Calls of active or inactive are those of the source. No cut-off for these calls is given here.

What was measured:
[1] = organism: Rattus norvegicus; experiment: Inhibition of rat brain VGLUT assessed as inhibition of [3H]glutamate uptake into vesicles at 20 uM after 10 mins by scintillation spectrophotometry
Procedure, shortened: (§1)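 Crude rat synaptic vesicles were incubated at 37 °C in 10 mM HEPES-KOH pH 7.4 with 4 mM MgSO4, 4 mM KCl, 1 mM L-aspartate and test compound in DMSO. Uptake was started with ATP/Glu containing [3H]Glu and run for 10 min. It was stopped with ice-cold buffer, GF/C filtered, washed 4 times and counted by scintillation. Blanks without ATP or with CCCP/Trypan Blue were subtracted to give ATP-dependent uptake. At least triplicate.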

[2] = biological target: Synaptic vesicular amine transporter VMAT2 (Rattus norvegicus) (UniProt Q01827); experiment: Inhibition of rat vesicular monoamine transporter 2 assessed as inhibition of dopamine uptake at 200 uM
[3] = organism: Rattus norvegicus; experiment: Inhibition of rat brain VGLUT assessed as inhibition of [3H]glutamate uptake into vesicles at 250 uM after 10 mins by scintillation spectrophotometry
[4] = organism: Homo sapiens; experiment: Agonist activity at mGluR (unknown origin) at 200 uM by cell-based assay
[5] = Inhibition of rat brain VGLUT assessed as inhibition of [3H]glutamate uptake into vesicles after 10 mins by scintillation spectrophotometry; procedure, shortened: as §1
[6] = organism: Homo sapiens; experiment: Antagonist activity at mGluR (unknown origin) at 200 uM by cell-based assay
[7] = Competitive inhibition of rat brain VGLUT assessed as inhibition of [3H]glutamate uptake into vesicles after 10 mins by scintillation spectrophotometry
Procedure, shortened: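 Crude rat synaptic vesicles (50 µg aliquots) incubated in 10 mM HEPES-KOH pH 7.4, sucrose, 4 mM MgSO4, 4 mM KCl, L-aspartate. Uptake started with ATP plus Glu and [3H]Glu, 10 min at 37 °C. Compounds added from DMSO, final 0.20 nM upward. Ice-cold buffer stop, GF/C filtration, four washes, scintillation counting. Uptake without ATP or with CCCP/Trypan Blue subtracted; at least triplicate.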

Structure (SMILES)	inhibition [1]	inhibition [2]	IC50 [5]	also measured
O=C1C(S(=O)(=O)O)=Cc2cc(S(=O)(=O)O)ccc2/C1=N/Nc1ccc(I)cc1Cl	inactive			
Nc1cc(S(=O)(=O)O)cc2c1C(=O)/C(=N\Nc1ccc(C(=O)O)cc1)C(S(=O)(=O)O)=C2	15%	inactive		
Cc1cc(C(=O)O)cc(C)c1N/N=C1\C(=O)c2c(N)cc(S(=O)(=O)O)cc2C=C1S(=O)(=O)O	5%	inactive		
O=C1/C(=N\Nc2ccc(I)cc2Cl)C(S(=O)(=O)O)=Cc2cc(S(=O)(=O)O)ccc21	inactive			
O=C(O)c1cc(C(=O)O)c2ccccc2n1				inhibition [3]: inactive
Nc1cc(S(=O)(=O)O)cc2c1C(=O)/C(=N\Nc1c(O)c(F)c(C(=O)O)c(F)c1F)C(S(=O)(=O)O)=C2	18%	inactive		
Nc1ccc(-c2ccc(N/N=C3\C(=O)c4c(N)cc(S(=O)(=O)O)cc4C=C3S(=O)(=O)O)c(Cl)c2)cc1Cl	88%	inactive	1.6 µM	Activity [4]: inactive; Activity [6]: inactive
Nc1cc(S(=O)(=O)O)cc2c1C(=O)/C(=N\Nc1ccc(C(=O)O)cc1Cl)C(S(=O)(=O)O)=C2	55%	inactive		
O=C(O)c1cc(C(=O)O)c2cc(/C=C/c3ccccc3)ccc2n1			40 µM	
Nc1cc(S(=O)(=O)O)cc2c1C(=O)/C(=N\Nc1ccc(C(=O)O)cc1C(F)(F)F)C(S(=O)(=O)O)=C2	76%	inactive	6.8 µM	
Nc1cc(S(=O)(=O)O)cc2c1C(=O)/C(=N\Nc1c(O)c(F)c(Br)c(F)c1F)C(S(=O)(=O)O)=C2	39%	inactive		
Nc1cc(S(=O)(=O)O)cc2c1C(=O)/C(=N\Nc1ccc(C(=O)O)cc1F)C(S(=O)(=O)O)=C2	18%	inactive		
Cc1cc(-c2ccc(/N=N/c3ccc4c(S(=O)(=O)O)cc(S(=O)(=O)O)c(N)c4c3O)c(C)c2)ccc1/N=N/c1ccc2c(S(=O)(=O)O)cc(S(=O)(=O)O)c(N)c2c1O [EVANS BLUE]			0.087 µM	
Nc1ccc(-c2ccc(N/N=C3\C(=O)c4c(N)cc(S(=O)(=O)O)cc4C=C3S(=O)(=O)O)cc2)cc1	25%	inactive		
N=c1ccc2c(=O)/c(=N\Nc3ccc(I)cc3Cl)c(S(=O)(=O)O)cc=2/c1=N/Nc1ccc(I)cc1Cl	inactive			
Nc1cc(S(=O)(=O)O)cc2c1C(=O)/C(=N\Nc1ccc(I)cc1Cl)C(S(=O)(=O)O)=C2	45%	inactive		
Nc1cc(S(=O)(=O)O)cc2cc(S(=O)(=O)O)cc(O)c12	inactive			

Structure (SMILES)	inhibition [1]	inhibition [2]	IC50 [5]	also measured
Nc1ccc(-c2ccc(N/N=C3\C(=O)c4c(N)cc(S(=O)(=O)O)cc4C=C3S(=O)(=O)O)c(F)c2)cc1F	74%	inactive	4.8 µM	
Cc1cc(-c2ccc(N/N=C3\C(=O)c4c(N)cc(S(=O)(=O)O)cc4C=C3S(=O)(=O)O)c(C)c2)ccc1N	52%	inactive		
Nc1ccc(-c2ccc(N/N=C3\C(=O)c4c(N)cc(S(=O)(=O)O)cc4C=C3S(=O)(=O)O)c(C(F)(F)F)c2)cc1C(F)(F)F	98%	inactive	1.8 µM	
COc1cc(C(=O)O)ccc1N/N=C1\C(=O)c2c(N)cc(S(=O)(=O)O)cc2C=C1S(=O)(=O)O	25%	inactive		
Nc1cc(S(=O)(=O)O)cc2c1C(=O)/C(=N\Nc1c(F)c(F)c(-c3c(F)c(F)c(N)c(F)c3F)c(F)c1F)C(S(=O)(=O)O)=C2	96%	inactive	3.3 µM	
O=C(O)c1cc(C(=O)O)c2cc(/N=N/c3ccc(-c4ccccc4)cc3)ccc2n1			288 µM	
Nc1cc(S(=O)(=O)O)cc2c1C(=O)/C(=N\Nc1ccc(Br)cc1)C(S(=O)(=O)O)=C2	33%	inactive		
COc1cc(Br)ccc1N/N=C1\C(=O)c2c(N)cc(S(=O)(=O)O)cc2C=C1S(=O)(=O)O	42%	inactive	> 20 µM	
Nc1cc(S(=O)(=O)O)cc2c1C(=O)/C(=N\Nc1ccc(I)cc1C(F)(F)F)C(S(=O)(=O)O)=C2	83%	inactive	5.8 µM	
Cc1cc(C(=O)O)ccc1N/N=C1\C(=O)c2c(N)cc(S(=O)(=O)O)cc2C=C1S(=O)(=O)O	15%	inactive		
Cc1cc(Br)cc(C)c1N/N=C1\C(=O)c2c(N)cc(S(=O)(=O)O)cc2C=C1S(=O)(=O)O	77%	inactive	2.1 µM	
Nc1cc(S(=O)(=O)O)cc2c1C(=O)/C(=N\Nc1ccc(I)cc1F)C(S(=O)(=O)O)=C2	46%	inactive		
O=C(O)c1cc(C(=O)O)c2cccc(O)c2n1			286 µM	
Cc1cc(-c2ccc(/N=N/c3c(S(=O)(=O)O)cc4cc(S(=O)(=O)O)cc(N)c4c3O)c(C)c2)ccc1/N=N/c1c(S(=O)(=O)O)cc2cc(S(=O)(=O)O)cc(N)c2c1O [TRYPAN BLUE]			0.05 µM	IC50 [7]: 0.1 µM
COc1cc(-c2ccc(/N=N/c3ccc4c(S(=O)(=O)O)cc(S(=O)(=O)O)c(N)c4c3O)c(OC)c2)ccc1/N=N/c1ccc2c(S(=O)(=O)O)cc(S(=O)(=O)O)c(N)c2c1O [CHICAGO SKY BLUE]			3 µM	
Cc1cc(I)ccc1N/N=C1\C(=O)c2c(N)cc(S(=O)(=O)O)cc2C=C1S(=O)(=O)O	83%	inactive	2.1 µM	Activity [4]: inactive; Activity [6]: inactive
